This note sets out measurements from article PMC5415879 (Molecular Pharmaceutics, 2017).

What all share (type): physicochemical
The nature of data set [1]: Particle morphology by atomic force microscopy. The following applies: nanostructures immobilized on poly-L-lysine coated mica, room temperature.
A short description of data set [2]: Critical aggregation concentration, Nile red assay. The following applies: Nile red fluorescence (Ex550/Em635), PBS pH 7.4, 0.1 to 500 μg/mL, overnight incubation at room temperature; intersection of two linear fits.
Data set [3] in a line: Particle morphology and size by transmission electron microscopy. The following applies: 0.1 mg/mL in HEPES 10 mM, negative staining with 2% uranyl acetate. The essentials:
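Applies to peptide–pNIPAm self-assembled particles. Samples at 0.1 mg/mL in 10 mM HEPES are applied to prewarmed carbon-coated copper grids for 2 min, and excess liquid is blotted off with filter paper. Grids are negatively stained with 2% uranyl acetate for 45 s and dried 10 min at room temperature. Morphology and size are then read from TEM images.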

Where no end group is shown, it is not given here.

In the case of Ac-AAVVLLLWGQAEPDRAHYNIVTF [HPV-SA], the “particle diameter by AFM” value in data set [1] was approximately 100 nm. The “critical aggregation concentration (CAC)” value in data set [2] is given as “ca. 15 μM”.

With HPV16 E7_43–57-poly(DMAm) [HPV-pDMAm], the “particle size by TEM” value in data set [3] was “no particles”.

Take HPV16 E7_43–57-poly(NIPAm) [HPV-pNIPAm]: the “particle size by TEM” value in data set [3] is on record as 20–80 nm.

For the substance OVA250–264-poly(NIPAm) [OVA-pNIPAm], the “particle size by TEM” value in data set [3] is reported as 20–80 nm.
